Experiment [1] relates to Plasmodium falciparum. The experiment in a line: Antiplasmodial activity against Plasmodium falciparum NF54 assessed as reduction in stage IV and V gametocyte formation at IC50 level incubated for 48 hrs measured 7 days post compound wash by Giemsa staining. In kind it is functional, organism-based.
Experiment [2] has as its system Human immunodeficiency virus 1. The experiment can be described thus: Antiviral activity against VSV-G pseudotyped HIV1 lentiviral particles infected in human HeLa cells incubated for 48 hrs by spectrofluorometry. The format is functional, organism-based.
A further experiment concerns HeLa. The experiment in a line: Cytotoxicity against human HeLa cells by MTT assay. The format is cell-based. The essentials:
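MTT reduction assay on HeLa cells (DMEM, 10% heat-inactivated FCS) with serial dilutions; CC50 taken as concentration giving 50% growth inhibition, ± SEM.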

The nature of experiment [3]: Selectivity index, ratio of CC50 for human HeLa cells to IC50 for Plasmodium falciparum 3D7 ring stage cells. In kind it is functional. The procedure, abridged:
(§1)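 Ratio of HeLa MTT CC50 to Malstat IC50 against the stated P. falciparum strain (ring-stage, triplicate, 1% parasitemia).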

In experiment [4] the test system is Plasmodium falciparum. The experiment can be described thus: Antiplasmodial activity against drug resistant Plasmodium falciparum Dd2 ring stage cells assessed as reduction parasitemia by Malstat assay. The format is functional, organism-based.
In experiment [5] the test system is Plasmodium falciparum. The experiment can be described thus: Antiplasmodial activity against Plasmodium falciparum 3D7 ring stage cells assessed as reduction parasitemia by Malstat assay. In kind it is functional, organism-based.
Experiment [6] can be described thus: Selectivity index, ratio of CC50 for human HeLa cells to IC50 for Plasmodium falciparum Dd2 ring stage cells. The format is functional. The procedure, abridged: as §1
Experiment [7] can be described thus: Selectivity index, ratio of CC50 for human HeLa cells to IC50 for VSV-G pseudotyped HIV1 lentiviral particles. The format is functional. The essentials:
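Ratio of HeLa MTT CC50 to IC50 in the 48 h VSV-G-pseudotyped HIV-1 reporter assay in HeLa cells.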

Setting [8] is: Plasmodium falciparum, 3D7, read-out: IC50.
Where [9] appears, read: Human immunodeficiency virus 1, HeLa, 48 h, read-out: IC50.

Activity calls are given as the source filed them. No cut-off for these calls is given here.

Data on 21 compounds can be found in ChEMBL document CHEMBL2069294, “Synthesis and evaluation of hybrid drugs for a potential HIV/AIDS-malaria combination therapy” (Bioorg Med Chem, 2012).

As to `C[C@H]1[C@@H](O)O[C@@H]2O[C@@]3(C)CC[C@H]4[C@H](C)CC[C@@H]1[C@@]24OO3` [ARTENIMOL], the inhibition result in the experiment on Plasmodium falciparum [1] is “Active”. Besides, the IC50 result in experiment [2] (hela) was “Not Active”; in the experiment on HeLa, over 100000 nM; with Plasmodium falciparum [4], 10 nM; with Plasmodium falciparum [5] (setting [8]), 30 nM. The “Ratio CC50/IC50” value in experiment [3] is listed as over 3333.3.
On to `Cc1cn([C@H]2C[C@H](NC(=O)NCCNc3ccnc4cc(Cl)ccc34)[C@@H](CO[Si](c3ccccc3)(c3ccccc3)C(C)(C)C)O2)c(=O)[nH]c1=O`, for which the “Ratio CC50/IC50” value was found to be 69.9 in experiment [6] and 64.3 in experiment [3]. The IC50 result in experiment [2] (hela) is “Not Active”; in the experiment with HeLa it was 23800 nM; in the experiment with Plasmodium falciparum [4], 340 nM; in the experiment with Plasmodium falciparum [5] (setting [8]), 370 nM.
Take `Cc1cn([C@H]2C[C@H](NC(=O)CC3CCC4(CC3)OOC3(OO4)C4CC5CC(C4)CC3C5)[C@@H](CO[Si](c3ccccc3)(c3ccccc3)C(C)(C)C)O2)c(=O)[nH]c1=O` (stereo partly specified): the “Ratio CC50/IC50” value in experiment [6] is recorded as over 526.3; in experiment [3], over 370.4. For the same compound, the half-maximal inhibitory concentration (IC50) entry in experiment [2] (hela) was “Not Active”; in the experiment with HeLa, over 100000 nM; in the experiment on Plasmodium falciparum [4], 190 nM; with Plasmodium falciparum [5] (setting [8]) it was 270 nM.
As to `Cc1nnc(C(=O)NC(C)(C)c2nc(C(=O)NCc3ccc(F)cc3)c(O)c(=O)n2C)o1` [RALTEGRAVIR], in experiment [7], the “Ratio CC50/IC50” value is over 10000. Moreover, the IC50 in experiment [2] (setting [9]) was 10 nM; with HeLa, over 100000 nM; in the experiment with Plasmodium falciparum [5], “Not Active”.
Turning to `NCCNc1ccnc2cc(Cl)ccc12`, the “Ratio CC50/IC50” value is on record as 275.8 in experiment [6] and 2114.7 in experiment [3]. Further, the results for the IC50 result (in experiment [2] (hela); in the experiment with HeLa; in the experiment with Plasmodium falciparum [5] (setting [8])) were “Not Active”, 63400 nM and 30 nM, respectively.
For the compound `Cc1cn([C@H]2C[C@H](NC(=O)NCCNc3ccnc4cc(Cl)ccc34)[C@@H](CO)O2)c(=O)[nH]c1=O`, the “Ratio CC50/IC50” value in experiment [6] is over 3.2; in experiment [3], over 28.3. For the same compound, the half-maximal inhibitory concentration (IC50) result in experiment [2] (hela) is “Not Active”; with HeLa it was over 100000 nM; in the experiment on Plasmodium falciparum [4] it was 31600 nM; in the experiment on Plasmodium falciparum [5] (setting [8]) it was 3530 nM.
As to `NCCCCCNc1ccnc2cc(Cl)ccc12`, the “Ratio CC50/IC50” value in experiment [6] was over 246.3; in experiment [3], over 435.7. Moreover, the IC50 entry in experiment [2] (hela) is “Not Active”; in the experiment on HeLa, 56600 nM; with Plasmodium falciparum [4], 230 nM; in the experiment on Plasmodium falciparum [5] (setting [8]), 130 nM.
Regarding `CCN(CC)CCCC(C)Nc1ccnc2cc(Cl)ccc12` (stereo unspecified) [CHLOROQUINE], the IC50 in experiment [2] (setting [9]) was 12500 nM; with HeLa it was over 100000 nM.
On to `OCCNc1ccnc2cc(Cl)ccc12`, for which the entries for the “Ratio CC50/IC50” value in experiment [6] and in experiment [3] were over 58.1 and over 45.5, respectively. The IC50 entry in experiment [2] (hela) was “Not Active”; in the experiment on HeLa, over 100000 nM; with Plasmodium falciparum [4], 1720 nM; in the experiment with Plasmodium falciparum [5] (setting [8]), 2200 nM.
On to `Cc1cn([C@H]2C[C@H](NC(=O)NCCCCCNc3ccnc4cc(Cl)ccc34)[C@@H](CO[Si](c3ccccc3)(c3ccccc3)C(C)(C)C)O2)c(=O)[nH]c1=O`, for which the “Ratio CC50/IC50” value in experiment [7] is given as 4.6; in experiment [6], 451.6; in experiment [3] it was 62.3. Moreover, the IC50 in experiment [2] (setting [9]) was found to be 7920 nM; in the experiment on HeLa, 36100 nM; with Plasmodium falciparum [4] it was 80 nM; with Plasmodium falciparum [5] (setting [8]), 580 nM.
As for `Cc1cn([C@H]2C[C@H](NC(=O)NCCCCCNc3ccnc4cc(Cl)ccc34)[C@@H](CO)O2)c(=O)[nH]c1=O`, the “Ratio CC50/IC50” value is listed as over 12.5 in experiment [6] and over 19.3 in experiment [3]. In addition, the IC50 entry is “Not Active” in experiment [2] (hela), over 100000 nM in the experiment with HeLa, 8020 nM in the experiment with Plasmodium falciparum [4] and 5180 nM in the experiment with Plasmodium falciparum [5] (setting [8]).
As for `COc1cc(NC(C)CCCN)c2ncccc2c1` (stereo unspecified), the inhibition entry in the experiment with Plasmodium falciparum [1] is “Active”.
Turning to `Cc1cn([C@H]2C[C@H](NC(=O)C(=O)NCCCCCNc3ccnc4cc(Cl)ccc34)[C@@H](CO)O2)c(=O)[nH]c1=O`, the “Ratio CC50/IC50” value in experiment [6] is listed as over 9.5; in experiment [3], over 51.5. In addition, the IC50 entry in experiment [2] (hela) is “Not Active”; in the experiment with HeLa it was over 100000 nM; in the experiment on Plasmodium falciparum [4], 10600 nM; in the experiment with Plasmodium falciparum [5] (setting [8]) it was 1940 nM.
As to `OCc1cccc(Nc2ccnc3cc(Cl)ccc23)c1`, the “Ratio CC50/IC50” value is given as over 68.5 in experiment [6] and over 70.4 in experiment [3]. Moreover, the IC50 result in experiment [2] (hela) was “Not Active”; in the experiment with HeLa it was over 100000 nM; with Plasmodium falciparum [4], 1460 nM; in the experiment with Plasmodium falciparum [5] (setting [8]) it was 1420 nM.
On to `Cc1cn([C@H]2C[C@H](N=[N+]=[N-])[C@@H](CO)O2)c(=O)[nH]c1=O` [ZIDOVUDINE], for which the IC50 in experiment [2] (setting [9]) was 40 nM; in the experiment with HeLa, over 100000 nM; in the experiment on Plasmodium falciparum [5] it was “Not Active”.
Take `Cc1cn([C@H]2C[C@H](NC(=O)CC3CCC4(CC3)OOC3(OO4)C4CC5CC(C4)CC3C5)[C@@H](CO)O2)c(=O)[nH]c1=O` (stereo partly specified): the “Ratio CC50/IC50” value was 233.8 in experiment [6] and 106.3 in experiment [3]. Moreover, the IC50 result in experiment [2] (hela) was “Not Active”; with HeLa it was 23400 nM; with Plasmodium falciparum [4], 100 nM; in the experiment on Plasmodium falciparum [5] (setting [8]), 220 nM.
Consider `Cc1cn([C@H]2C[C@H](n3cc(CO[C@H]4O[C@@H]5O[C@@]6(C)CC[C@H]7[C@H](C)CC[C@@H]([C@H]4C)[C@@]57OO6)nn3)[C@@H](CO)O2)c(=O)[nH]c1=O`, for which the entries for the “Ratio CC50/IC50” value in experiment [7], in experiment [6] and in experiment [3] were over 9, over 1000 and over 370.4, respectively. The IC50 in experiment [2] (setting [9]) was 11100 nM; with HeLa it was over 100000 nM; in the experiment with Plasmodium falciparum [4], 100 nM; in the experiment with Plasmodium falciparum [5] (setting [8]) it was 270 nM.
On to `CCOC(=O)C(=O)N[C@H]1C[C@H](n2cc(C)c(=O)[nH]c2=O)O[C@@H]1CO[Si](c1ccccc1)(c1ccccc1)C(C)(C)C`, for which the figures for the “Ratio CC50/IC50” value in experiment [6] and in experiment [3] were 5.3 and 5.75, respectively. Further, the IC50 entry is “Not Active” in experiment [2] (hela), 64000 nM in the experiment with HeLa, 12100 nM in the experiment on Plasmodium falciparum [4] and 11100 nM in the experiment on Plasmodium falciparum [5] (setting [8]).
As for `Cc1cn([C@H]2C[C@H](N=[N+]=[N-])[C@@H](CO)O2)c(=O)n(Cc2cccc(Nc3ccnc4cc(Cl)ccc34)c2)c1=O`, the “Ratio CC50/IC50” value was over 56.8 in experiment [7], over 454.5 in experiment [6] and over 625 in experiment [3]. Besides, the IC50 in experiment [2] (setting [9]) was 1760 nM; in the experiment on HeLa, over 100000 nM; in the experiment with Plasmodium falciparum [4] it was 220 nM; in the experiment on Plasmodium falciparum [5] (setting [8]), 160 nM.
Consider `Cc1cn([C@H]2C[C@H](NC(=O)C(=O)NCCCCCNc3ccnc4cc(Cl)ccc34)[C@@H](CO[Si](c3ccccc3)(c3ccccc3)C(C)(C)C)O2)c(=O)[nH]c1=O`, for which the “Ratio CC50/IC50” value is on record as 31.8 in experiment [7], 358.1 in experiment [6] and 75.4 in experiment [3]. The IC50 in experiment [2] (setting [9]) turned out to be 900 nM; in the experiment on HeLa, 28600 nM; in the experiment with Plasmodium falciparum [4] it was 80 nM; in the experiment with Plasmodium falciparum [5] (setting [8]), 380 nM.
On to `Cc1cn([C@H]2C[C@H](N=[N+]=[N-])[C@@H](CO)O2)c(=O)n(CCNc2ccnc3cc(Cl)ccc23)c1=O`, for which the “Ratio CC50/IC50” value is over 14 in experiment [7], over 153.8 in experiment [6] and over 217.4 in experiment [3]. For the same compound, the IC50 was 7150 nM in experiment [2] (setting [9]), over 100000 nM with HeLa, 650 nM in the experiment on Plasmodium falciparum [4] and 460 nM in the experiment on Plasmodium falciparum [5] (setting [8]).
